This is one part of a sample in which hits are shown more often than they occur.
NOD2 RIPK2 PPI: blocks binding of human NOD2 to RIPK2; O43353; CHO BLA complementation NOD2-RIPK2, CCF4 ratio; inhibition, % at 4.98 µM; hit rate 0.38% among 360,000; AID 624267; in the data active = inhibition above about 21%;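 note: 0% = vehicle only and 100% = reference blocker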
UPR CHOP act: apoptotic UPR (CHOP) activation. CHO-CHOP luciferase reporter, luminescence; percent of tunicamycin response over DMSO baseline. activation, % at 10 µM. hit rate 0.34% among 330,000. AID 449763;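 active = at 10 µM dose, activation of 40% or more, normalized to positive control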;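 note: 100% = tunicamycin at 10 µg/mL and 0% = DMSO alone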
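Test system: CHO CHOP reporter cells. Input: 500 CHO-CHOP cells per well. Medium: F12 with 10% FBS. Technique: luciferase luminescence. Measure: percent activation relative to tunicamycin control. Dosing: 10 µM compound, 0.5% DMSO. Timing: 16-18 h cell attachment, then 6 h compound exposure, 37 °C.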
CHOP inh: inhibitors of CHOP induction in ER stress response; CHO-K1 CHOP-promoter luciferase, tunicamycin-induced, 15-18 h; inhibition, % at 10 µM; hit rate 3.8% among 220,000;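 active = compounds that reduced the stress-induced luciferase reporter signal by more than about 70% of percent inhibition, limit read from the data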;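 note: 0% = tunicamycin plus vehicle and 100% = wells without tunicamycin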
XBP1 UPR activ: adaptive UPR (XBP1) activation; activation, % at 20 µM; AID 463104; CHO-XBP1 luciferase reporter, IRE1-XBP1 UPR activation, luminescence; percent of tunicamycin response, DMSO as zero; hit rate 0.33% among 330,000;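 active = versus positive control, 20 µM dose yields 30% or more activation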;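 note: 100% = tunicamycin at 10 µg/mL and 0% = DMSO only wells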
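assay system = CHO-XBP1 luciferase reporter cells | amount = 1000 cells/well | buffer or medium = F12 plus 10% FBS | compound dosing = single point, 20 µM final compound, 1% DMSO | incubation = 16-18 h cell attachment at 37 °C, then 6 h compound exposure | detection = Steady-Glo luminescence read | controls = tunicamycin 10 µg/mL and vehicle-only wells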
TLR4 MyD88 comp: blocks binding of human TLR4 to MyD88; HeLa CL3-4 TLR4/MyD88 BLA complementation, FRET ratio; inhibition, % at 8.4 µM; hit rate 0.18% among 200,000; AID 861; in the data active = inhibition above about 25%;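 note: 0% = vehicle and 100% = reference inhibitor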
Target sequence (O00206 whole entry, looked up): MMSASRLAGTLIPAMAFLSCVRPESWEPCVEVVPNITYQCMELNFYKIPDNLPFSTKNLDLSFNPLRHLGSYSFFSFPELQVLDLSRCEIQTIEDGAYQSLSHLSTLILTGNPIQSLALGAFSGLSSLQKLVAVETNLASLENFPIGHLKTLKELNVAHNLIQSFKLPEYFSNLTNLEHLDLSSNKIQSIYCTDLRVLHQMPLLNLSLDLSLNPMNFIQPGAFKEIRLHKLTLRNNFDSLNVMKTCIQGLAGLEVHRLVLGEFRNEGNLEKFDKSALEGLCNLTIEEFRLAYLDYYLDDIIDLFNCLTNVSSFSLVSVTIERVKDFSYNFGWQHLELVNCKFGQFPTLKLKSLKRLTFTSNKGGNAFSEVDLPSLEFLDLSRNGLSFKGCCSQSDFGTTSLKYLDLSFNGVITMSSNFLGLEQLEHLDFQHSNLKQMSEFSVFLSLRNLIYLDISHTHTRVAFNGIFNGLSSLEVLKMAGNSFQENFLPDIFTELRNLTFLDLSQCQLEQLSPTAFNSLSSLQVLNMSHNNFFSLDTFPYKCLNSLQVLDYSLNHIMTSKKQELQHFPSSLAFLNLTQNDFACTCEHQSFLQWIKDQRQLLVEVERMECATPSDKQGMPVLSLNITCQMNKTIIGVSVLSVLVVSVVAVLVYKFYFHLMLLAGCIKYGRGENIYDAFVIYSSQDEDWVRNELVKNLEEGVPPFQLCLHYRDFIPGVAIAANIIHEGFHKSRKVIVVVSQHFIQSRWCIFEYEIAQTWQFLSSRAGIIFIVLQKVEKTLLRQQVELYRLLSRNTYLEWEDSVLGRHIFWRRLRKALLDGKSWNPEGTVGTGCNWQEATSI
Target sequence (Q99836 whole entry, looked up): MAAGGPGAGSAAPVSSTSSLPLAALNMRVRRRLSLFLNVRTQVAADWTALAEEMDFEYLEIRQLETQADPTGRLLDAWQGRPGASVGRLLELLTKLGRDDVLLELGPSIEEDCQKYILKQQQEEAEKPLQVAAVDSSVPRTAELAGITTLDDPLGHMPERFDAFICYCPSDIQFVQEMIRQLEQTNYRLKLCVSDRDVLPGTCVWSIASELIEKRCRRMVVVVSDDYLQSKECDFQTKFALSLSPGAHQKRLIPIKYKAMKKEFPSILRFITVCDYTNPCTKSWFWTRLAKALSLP
TLR9-MyD88 block: inhibitors of human TLR9-MyD88 binding; hit rate 0.21% among 340,000; inhibition, % at 4.98 µM; AID 504734; Q9NR96+Q99836; CHO BLA complementation TLR9-MyD88, CCF4 FRET ratio;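 active = inhibition above the mean over all tested compounds plus 3 SD, cut at about 21% in these data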;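 note: 0% = DMSO only wells and 100% = clavulanate BLA inhibitor control wells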
UPR CHOP confirm: confirmation of apoptotic unfolded protein response (CHOP) activators; hit rate 64% among 1,000; shares compounds with UPR CHOP act; CHO-CHOP cells, CHOP-luciferase reporter luminescence; percent of tunicamycin response, DMSO as zero; activation, % at 10 µM; in the data active = activation above about 33%;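 note: 0% = DMSO wells and 100% = tunicamycin 10 µg/mL wells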
XBP1 UPR conf: adaptive UPR (XBP1) activation, confirmed; shares compounds with XBP1 UPR activ; CHO-XBP1 IRE1-XBP1 luciferase reporter, luminescence; activation, % at 20 µM; hit rate 63% among 1,000;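 active = reporter signal at least 30% of the positive control's activation in two or more of four replicate wells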;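 note: plate controls were DMSO negative control for no effect and tunicamycin 10 µg/mL positive control for full effect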
* hit, by the source's call; / = not tested or not shown.

SMILES	NOD2 RIPK2 PPI	UPR CHOP act	CHOP inh	XBP1 UPR activ	TLR4 MyD88 comp	TLR9-MyD88 block	UPR CHOP confirm	XBP1 UPR conf
CC(C)COC(=O)N1CCCCC1c1cc(C(=O)NCc2ccc(F)cc2)no1 (configuration not stated)	-1	/	/	/	/	/	/	/
CCCCN(C)c1c(C)nc2ccc(C(=O)NCc3ccc(OC)cc3)cn12	-2	/	/	/	/	/	/	/
Clc1ccccc1CNc1ncnc2nc[nH]c12	-2	0	18	-1	4	-1	/	/
CCOC(=O)C1=CCC(c2cccc3ccccc23)N(S(=O)(=O)c2ccc(C)cc2)C1 (configuration not stated)	-6	/	/	/	/	/	/	/
CC(=O)Nc1ccc(S(=O)(=O)Nc2nc3ccc(C)cc3s2)cc1	-1	2	4	0	-11	0	/	/
CCOC(=O)[C@]12CCC=C1N(CCC1=CCCCC1)C(=O)[C@H](CC(=O)NCc1ccc(OC)c(OC)c1)C2	-12	/	/	/	/	/	/	/
O=c1[nH]c(-c2ccc(-c3cccc(Cl)c3)o2)nc2ccccc12	13	74*	/	92*	/	1	105*	176*
Cc1ccc(F)cc1N=Cc1c(O)c2ccccc2oc1=O	8	148*	/	76*	/	-3	131*	141*
COc1ccc(-c2cc(C#N)nc(Oc3ccc(Cl)cc3)n2)cc1	-1	0	12	20	-8	-6	/	/
CC(=O)C1=NOC2C(=O)N(c3ccc(Cl)cc3)C(=O)C12 (configuration not stated)	-1	1	/	0	/	-5	/	/
COc1ccc(NS(=O)(=O)c2cc([N+](=O)[O-])ccc2N/N=C\c2c(C)[nH]c3ccccc23)cc1	9	20	0	23	10	6	/	/
COc1ccccc1C(=O)NC(=S)NNC(=O)c1sc2ccccc2c1Cl	-8	48*	89*	38*	9	-1	51*	53*
O=CC1=C(c2ccccc2)Oc2ccccc2O1	-6	67*	/	37*	/	-7	72*	33*
COc1cc(SC#N)ccc1N=Cc1c(C)[nH]n(-c2ccc(C)c(C)c2)c1=O	-24	68*	107*	54*	-7	-3	39*	73*
Oc1cc(-c2cccnc2)cc2cccnc12	-3	96*	/	46*	/	14	74*	34*
O=C(NC(=S)Nc1ccc(NC(=O)c2cccs2)cc1)c1cc2ccccc2o1	-8	57*	76*	121*	4	8	46*	106*
CN(c1ccccc1)S(=O)(=O)c1cccc(C(=O)NCCc2ccc(O)c(O)c2)c1	-3	93*	-91	97*	1	6	82*	64*
Cc1sc(NC(=O)c2cc(-c3ccc(Cl)cc3)nc3ccccc23)c(C(N)=O)c1C	2	107*	-25	199*	-5	1	85*	183*
CCOC(=O)c1c(C)oc2c1c(C=NCCO)c(O)c1ccccc12	-4	/	50	/	-7	-1	/	/
Cc1cc(C(=O)N/N=C/c2ccc(-c3ccc([N+](=O)[O-])cc3C)o2)n[nH]1	4	2	/	-3	/	-2	/	/
CC(=O)Nc1ccc(Oc2nc(C(F)(F)F)nc3ccccc23)cc1	0	0	/	0	/	12	/	/
O=C(NCc1nnc(SCc2ccccc2)n1-c1ccccc1)C12CC3CC(CC(C3)C1)C2	1	2	45	-3	6	-4	/	/
CC1=C(C(=O)N2CCOCC2)CC(CC(=O)NCc2cccs2)C(=O)N1Cc1ccc(F)cc1 (configuration not stated)	3	/	/	/	/	-3	/	/
Cn1c(=O)c2[nH]c(SCc3cccnc3)nc2n(C)c1=S	-2	/	/	/	/	4	/	/
O=c1c2ccccc2nc(SCc2ccccc2Cl)n1Cc1ccccc1	-10	1	0	-2	2	8	/	/
SMILES	NOD2 RIPK2 PPI	UPR CHOP act	CHOP inh	XBP1 UPR activ	TLR4 MyD88 comp	TLR9-MyD88 block	UPR CHOP confirm	XBP1 UPR conf
COc1ccc(N(CC(=O)N2CCC(Cc3ccccc3)CC2)S(C)(=O)=O)cc1	-4	-2	3	-5	-3	5	/	/
O=C(Nc1ccc(-c2nc3ccccc3o2)cc1)c1ccc2c(c1)OCO2	11	46*	85*	88*	0	6	7	24
CC1(C(=O)NS(=O)(=O)c2ccc(Cl)s2)CCN1C(=O)C1(c2ccc(Cl)cc2)CCC1 (configuration not stated)	5	/	/	/	/	/	/	/
C[C@@H]1CN([C@@H](C)CO)C(=O)CCCn2nncc2CO[C@H]1CN(C)C(=O)c1ccccc1	-16	/	/	/	/	2	/	/
COc1ccc(-c2cc(=O)oc3c(C)c(OC(=O)c4cccs4)ccc23)cc1	-8	66*	80*	80*	9	-2	89*	114*
COc1cc(SC#N)ccc1N=Cc1c(C)[nH]n(-c2ccc(Cl)cc2)c1=O	-5	86*	104*	101*	-9	-5	89*	134*
CN(/N=C\c1ccc(O)c(O)c1)c1nc(-c2ccccc2)cc(-c2ccccc2)n1	6	112*	103*	66*	1	-3	93*	98*
CC(=O)Nc1cccc(N(C)S(C)(=O)=O)c1	-7	0	40	6	8	5	/	/
Cn1ccc2c(N3CCCCCC3)cc3c(c21)C1CCC3C1 (configuration not stated)	-7	/	/	/	/	/	/	/
O=S(=O)(c1ccccc1)N1CCN(C(=S)Nc2ccc(F)cc2)CC1	9	-1	8	-3	4	-4	/	/
COc1ccc(-c2csc3nc(-c4ccc(C)cc4)oc(=O)c23)cc1OC	-10	57*	63	59*	-3	3	32	42*
NS(=O)(=O)c1ccc(N/N=C/c2cn(-c3ccccc3)nc2-c2ccccc2)c([N+](=O)[O-])c1	-1	104*	10	78*	13	4	0	75*
CCN(CC)S(=O)(=O)c1ccc(-c2nnc(SCC(=O)N3CCc4ccccc43)o2)cc1	-14	70*	/	209*	/	2	1	28
Cc1ccccc1-c1noc(-c2ccc(Cl)cc2)n1	3	4	-32	5	4	-4	/	/
